Data as given in ChEMBL document CHEMBL1132915.

Legend:
[1] = molecular target: Xaa-Pro dipeptidase (Alteromonas sp.) (UniProt Q44238); assay: Kinetic constant Kcat from initial velocity assay against Organophosphorus acid anhydrolase from Alteromonas sp. JD6.5
How it was run: (§1)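 Recombinant OPAA expressed in E. coli XL1 (plasmid pTCJS4), then ammonium sulfate and Q-Sepharose purification. Continuous plate assay at 25 °C with 1 μg enzyme in 50 mM bis-Tris propane pH 8.5, 100 mM NaCl, 0.1 mM MnCl2. Phenyl-containing and diisopropyl substrates had 5% methanol, diphenyl substrate 20%. p-Nitrophenol release was read at 400 nm (ε 17,000 M⁻¹ cm⁻¹). Rates were fitted to v = kcat·E·A/(Km + A).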

[2] = molecular target: Xaa-Pro dipeptidase (Alteromonas sp.) (UniProt Q44238); assay: Ratio of kinetic constant Kcat to Km from initial velocity assay against OPAA from Alteromonas sp. JD6.5; how it was run: as §1
[3] = molecular target: Xaa-Pro dipeptidase (Alteromonas sp.) (UniProt Q44238); assay: Ratio of kinetic constant K1 to K2 from progress curves against OPAA from Alteromonas sp. JD6.5
How it was run: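 Time-course assays at 25 °C in a cuvette spectrophotometer, started by adding enzyme to 3.0 mL of 50 mM bis-Tris propane pH 8.5, 100 mM NaCl, 0.1 mM MnCl2, without methanol. Complete hydrolysis was followed at 400 nm. Traces were fitted to single or double exponential equations to give rate constants for the two enantiomers, and their ratio was taken.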

[4] = molecular target: Xaa-Pro dipeptidase (Alteromonas sp.) (UniProt Q44238); assay: Ratio of kinetic constant Kcat to Km Sp and Kcat to Km Rp from initial velocity assay against OPAA from Alteromonas sp. JD6.5; how it was run: as §1
[5] = tested on: CC(C)O[P@@](=O)(Oc1ccccc1)Oc1ccc([N+](=O)[O-])cc1; assay: (§2) Kinetic constant Km from initial velocity assay against Organophosphorus acid anhydrolase from Alteromonas sp. JD6.5; how it was run: as §1
[6] = tested on: CC(C)O[P@](=O)(Oc1ccccc1)Oc1ccc([N+](=O)[O-])cc1; assay: as §2; how it was run: as §1
[7] = tested on: CCOP(=O)(OCC)Oc1ccc([N+](=O)[O-])cc1; assay: as §2; how it was run: as §1
[8] = tested on: CCO[P@@](=O)(OC)Oc1ccc([N+](=O)[O-])cc1; assay: as §2; how it was run: as §1
[9] = tested on: CCO[P@@](=O)(Oc1ccccc1)Oc1ccc([N+](=O)[O-])cc1; assay: as §2; how it was run: as §1
[10] = tested on: CCO[P@](=O)(OC)Oc1ccc([N+](=O)[O-])cc1; assay: as §2; how it was run: as §1
[11] = tested on: CCO[P@](=O)(Oc1ccccc1)Oc1ccc([N+](=O)[O-])cc1; assay: as §2; how it was run: as §1
[12] = tested on: COP(=O)(OC)Oc1ccc([N+](=O)[O-])cc1; assay: as §2; how it was run: as §1
[13] = tested on: CO[P@@](=O)(Oc1ccc([N+](=O)[O-])cc1)OC(C)C; assay: as §2; how it was run: as §1
[14] = tested on: CO[P@@](=O)(Oc1ccccc1)Oc1ccc([N+](=O)[O-])cc1; assay: as §2; how it was run: as §1
[15] = tested on: CO[P@](=O)(Oc1ccc([N+](=O)[O-])cc1)OC(C)C; assay: as §2; how it was run: as §1
[16] = tested on: CO[P@](=O)(Oc1ccccc1)Oc1ccc([N+](=O)[O-])cc1; assay: as §2; how it was run: as §1
[17] = tested on: O=[N+]([O-])c1ccc(OP(=O)(Oc2ccccc2)Oc2ccccc2)cc1; assay: as §2; how it was run: as §1
[18] = molecular target: Xaa-Pro dipeptidase (Alteromonas sp.) (UniProt Q44238); assay: Kinetic constant Kcat from initial velocity assay (at 7.6 mM substrate) against Organophosphorus acid anhydrolase from Alteromonas sp. JD6.5
How it was run: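 Initial-rate assay at a single substrate concentration of 7.6 mM. Used 1 μg purified recombinant OPAA (E. coli XL1/pTCJS4) at 25 °C in 50 mM bis-Tris propane pH 8.5, 100 mM NaCl, 0.1 mM MnCl2, with methanol cosolvent as needed. Hydrolysis was followed at 400 nm as p-nitrophenol (ε 17,000 M⁻¹ cm⁻¹).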

[19] = molecular target: Xaa-Pro dipeptidase (Alteromonas sp.) (UniProt Q44238); assay: Ratio of kinetic constant Kcat to Km by linear fit to data against OPAA from Alteromonas sp. JD6.5
How it was run: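 kcat/Km was taken from a linear fit to initial-rate data. Continuous 400 nm p-nitrophenol assay at 25 °C with 1 μg recombinant OPAA (E. coli XL1/pTCJS4). Buffer was 50 mM bis-Tris propane pH 8.5, 100 mM NaCl, 0.1 mM MnCl2, plus 5–20% methanol depending on substrate.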

Xaa-Pro dipeptidase (Alteromonas sp.) (UniProt Q44238), sequence (Q44238 whole entry, looked up): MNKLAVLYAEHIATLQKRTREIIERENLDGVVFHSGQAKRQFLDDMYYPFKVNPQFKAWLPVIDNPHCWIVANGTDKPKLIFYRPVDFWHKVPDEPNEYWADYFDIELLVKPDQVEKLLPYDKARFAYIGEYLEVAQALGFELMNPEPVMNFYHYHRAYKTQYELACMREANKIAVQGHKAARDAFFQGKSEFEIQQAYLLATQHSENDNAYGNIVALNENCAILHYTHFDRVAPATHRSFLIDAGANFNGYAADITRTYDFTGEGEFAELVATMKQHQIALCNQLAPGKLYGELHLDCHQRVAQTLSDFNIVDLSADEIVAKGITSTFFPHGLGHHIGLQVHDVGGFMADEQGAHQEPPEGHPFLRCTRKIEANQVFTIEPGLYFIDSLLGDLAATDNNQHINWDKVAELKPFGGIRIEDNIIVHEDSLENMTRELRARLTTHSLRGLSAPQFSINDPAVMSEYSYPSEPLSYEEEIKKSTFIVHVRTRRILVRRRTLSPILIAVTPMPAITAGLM

Compound | k cat [1] [s⁻¹] | k cat/Km [2] [M⁻¹ s⁻¹] | Ratio [3] | Ratio [4] | also measured
CO[P@@](=O)(Oc1ccccc1)Oc1ccc([N+](=O)[O-])cc1 | 40 | 9990 |  |  | 
COP(=O)(OC)Oc1ccc([N+](=O)[O-])cc1 | 1.4 | 140 |  |  | 
O=[N+]([O-])c1ccc(OP(=O)(Oc2ccccc2)Oc2ccccc2)cc1 | 0.1 | 530 |  |  | 
CO[P@](=O)(Oc1ccccc1)Oc1ccc([N+](=O)[O-])cc1 | 1.8 | 2340 | 14.5 | 4 | 
CCO[P@@](=O)(Oc1ccccc1)Oc1ccc([N+](=O)[O-])cc1 | 0.7 | 360 |  |  | 
Xaa-Pro dipeptidase (Alteromonas sp.) (from UniProt Q44238) |  |  |  |  | Km [5]: 1.3 mM; Km [6]: 0.3 mM; Km [7]: > 7.6 mM; Km [8]: 8.3 mM; Km [9]: 2 mM; Km [10]: 14 mM; Km [11]: 0.6 mM; Km [12]: 9.5 mM; Km [13]: 19 mM; Km [14]: 4 mM; Km [15]: 12 mM; Km [16]: 0.8 mM; Km [17]: 0.2 mM
CO[P@](=O)(Oc1ccc([N+](=O)[O-])cc1)OC(C)C | 54 | 4510 |  |  | 
CC(C)O[P@@](=O)(Oc1ccccc1)Oc1ccc([N+](=O)[O-])cc1 | 0.2 | 150 |  |  | 
CCO[P@](=O)(Oc1ccccc1)Oc1ccc([N+](=O)[O-])cc1 | 0.2 | 300 | 2.8 | < 3 | 
CCO[P@](=O)(OC)Oc1ccc([N+](=O)[O-])cc1 | 47 | 3250 |  |  | 
CCO[P@@](=O)(OC)Oc1ccc([N+](=O)[O-])cc1 | 0.8 | 90 | 112 | 36 | 
CCOP(=O)(OCC)Oc1ccc([N+](=O)[O-])cc1 |  |  |  |  | k cat [18]: 1.8 s⁻¹; k cat/Km [19]: 280 M⁻¹ s⁻¹
CO[P@@](=O)(Oc1ccc([N+](=O)[O-])cc1)OC(C)C | 3.6 | 190 | 100 | 23 | 
CC(C)O[P@](=O)(Oc1ccccc1)Oc1ccc([N+](=O)[O-])cc1 | 0.1 | 240 | 3.5 | < 3 | 
